Measured values reported in ChEMBL document CHEMBL2016474, “Structure-activity analysis and cell-based optimization of human galactokinase inhibitors” (ACS Med Chem Lett, 2011).
Calls of active or inactive are those of the source. No cut-off for these calls is given here.

Experiments:
Galactokinase [1] = target: T1, Galactokinase (Homo sapiens, UniProt P51570); experiment: Inhibition of human galactokinase after 30 mins by Kinase-GloTM assay
In short: (§1)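 GALK in vitro inhibition with IC50 determination; each value from three replicate measurements, given with standard deviation. Compounds not active below 50 μM recorded as exceeding that concentration.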

Galactokinase [2] = target: T1, Galactokinase; experiment: Inhibition of […] in human primary fibroblasts derived from GALT-deficient patients assessed as reduction in accumulation of gal-1P at 50 uM preincubated overnight prior galactose challenge measured after 4 hrs
In short: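 Intracellular GALK inhibition in primary fibroblasts from classic galactosemia (GALT-deficient) patients. Compound given at 50 or 100 μM. Read-out is the percent reduction of cellular gal-1P accumulation.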

[3] = Toxicity in human primary fibroblasts assessed as visible signs of lethality at 50 uM; assay type: cell-based; conditions: fibroblast
[4] = Toxicity in human primary fibroblasts; assay type: cell-based; conditions: fibroblast
Galactokinase [5] = target: T1, Galactokinase; experiment: Inhibition of human […] at >50 uM after 30 mins by Kinase-GloTM assay; in short: as §1
[6] = Toxicity in human primary fibroblasts assessed as lethality at >= 50 uM within 1 hr; assay type: cell-based; conditions: fibroblast

T1 sequence (P51570 whole entry): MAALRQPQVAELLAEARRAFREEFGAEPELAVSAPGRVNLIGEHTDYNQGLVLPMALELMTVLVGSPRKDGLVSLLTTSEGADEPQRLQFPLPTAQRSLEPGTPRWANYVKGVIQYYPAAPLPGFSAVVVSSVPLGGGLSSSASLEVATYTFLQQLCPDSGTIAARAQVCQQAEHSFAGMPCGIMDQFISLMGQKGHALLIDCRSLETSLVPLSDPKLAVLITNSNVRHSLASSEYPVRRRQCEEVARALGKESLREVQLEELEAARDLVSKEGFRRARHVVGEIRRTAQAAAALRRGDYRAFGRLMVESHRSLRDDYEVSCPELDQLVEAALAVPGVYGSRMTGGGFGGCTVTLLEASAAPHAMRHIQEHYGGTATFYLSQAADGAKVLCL

| SMILES | IC50 (Galactokinase [1]) [nM] | inhibition (Galactokinase [5]) | also measured |
| --- | --- | --- | --- |
| CSC1=C(C#N)C(=O)NC(c2ccccc2O)S1 (stereo not given) |  |  | inhibition (Galactokinase [1]): Active |
| N#CC1=C(SCc2cccc(N3CCOCC3)c2)SC(c2ccc(O)cc2)NC1=O (stereo not given) | 2400 |  | inhibition (Galactokinase [2]): inactive; Activity [3]: Non-toxic |
| N#CC1=C(SCc2ccccc2)SC(c2ccc(O)c(O)c2)NC1=O (stereo not given) |  |  | Activity [4]: Toxic |
| N#CC1=C(SCc2ccccc2)SCNC1=O |  | inactive |  |
| N#CC1=C(SCc2ccccc2)SC(c2cc(O)ccc2O)NC1=O (stereo not given) | 700 |  |  |
| CC1NC(=O)C(C#N)=C(SCc2ccccc2)S1 (stereo not given) |  | inactive |  |
| CC1(C)NC(=O)C(C#N)=C(SCc2ccccc2)S1 |  | inactive |  |
| N#CC1=C(SCc2ccccc2)SC(c2ccc(O)cc2)NC1=O (stereo not given) | 1800 |  |  |
| CCCCSC1=C(C#N)C(=O)NC(c2ccccc2O)S1 (stereo not given) |  | inactive |  |
| N#CC1=C(SCc2cccc(N3CCOCC3)c2)SC(c2cc(O)ccc2O)NC1=O (stereo not given) | 900 |  | inhibition (Galactokinase [2]): inactive |
| CSC1=C(C#N)C(=O)NC(c2ccc(Cl)cc2Cl)S1 (stereo not given) |  | inactive |  |
| N#CC1=C(SCc2ccc(O)cc2)SC2(CCC(C(=O)O)CC2)NC1=O (stereo not given) |  | inactive |  |
| CC(=O)Oc1ccc(C2NC(=O)C(C#N)=C(SCc3ccccc3)S2)cc1OC(C)=O (stereo not given) |  |  | Activity [6]: Toxic |
| N#CC1=C(SCc2ccccc2)SC(c2ccc3c(c2)OCO3)NC1=O (stereo not given) | 22500 |  |  |
| COc1ccc(C2NC(=O)C(C#N)=C(SCc3ccccc3)S2)cc1 (stereo not given) | > 50000 |  |  |
| N#CC1=C(SCc2ccccc2)SC(c2cccc(O)c2)NC1=O (stereo not given) | 50000 |  |  |
| N#CC1=C(SCc2ccccc2)SC(c2ccc(O)cc2O)NC1=O (stereo not given) | 1200 |  |  |
| N#CC1=C(SCc2ccccc2)SC(c2ccc(C(=O)O)cc2)NC1=O (stereo not given) |  |  | inhibition (Galactokinase [1]): Active |
| N#CC1=C(SCc2ccccc2)SC(c2ccccc2O)NC1=O (stereo not given) | 12000 |  |  |
| N#CC1=C(SCc2cccc(N3CCOCC3)c2)SC(c2ccc(O)c(O)c2)NC1=O (stereo not given) | 1200 |  | inhibition (Galactokinase [2]): 16%; Activity [3]: Non-toxic |
